From ChEMBL document CHEMBL1123538, “Inhibitors of human purine nucleoside phosphorylase. Synthesis, purine nucleoside phosphorylase inhibition, and T-cell cytotoxicity of 2,5-diaminothiazolo[5,4-d]pyrimidin-7(6H)-one and 2,5-diaminothiazolo[4,5-d]pyrimidin-7(6H)-one. Two thio isosteres of 8-aminoguanine” (J Med Chem, 1986)

Tests used:
[1] = organism: Homo sapiens; assay: Cytotoxicity was evaluated against human MGL-8 B -lymphoblasts (Presence of 10 uM 2'-deoxyguanosine (W/GdR)); assay type: functional; settings: MGL8
In short: (§1)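 Cell growth measured as [3H]thymidine uptake. Lines kept in RPMI 1640 with 10% heat-inactivated fetal calf serum, L-glutamine and penicillin-streptomycin; assay run in RPMI 1640 plus 10% heat-inactivated horse serum.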

[2] = organism: Homo sapiens; assay: Cytotoxicity was evaluated against human MGL-8 B -lymphoblasts (absence of 10 uM 2'-deoxyguanosine (Wo/GdR)); assay type: functional; settings: MGL8; in short: as §1
[3] = tested on: MOLT-4; assay: Cytotoxicity was evaluated against human MOLT-4 T-lymphoblasts (presence of 10 uM 2'-deoxyguanosine (W/GdR)); assay type: functional, cell-based; in short: as §1
[4] = tested on: MOLT-4; assay: Cytotoxicity was evaluated against human MOLT-4 T-lymphoblasts (absence of 10 uM 2'-deoxyguanosine (Wo/GdR)); assay type: functional, cell-based; in short: as §1
[5] = target: T1, Purine nucleoside phosphorylase (Homo sapiens, UniProt P00491); assay: Compound was evaluated for 50% inhibition of purine nucleoside phosphorylase activity by was measured by the conversion of [8-14C]-inosine to [8-14C]-hypoxanthine; assay type: functional
T1 sequence (P00491 whole entry): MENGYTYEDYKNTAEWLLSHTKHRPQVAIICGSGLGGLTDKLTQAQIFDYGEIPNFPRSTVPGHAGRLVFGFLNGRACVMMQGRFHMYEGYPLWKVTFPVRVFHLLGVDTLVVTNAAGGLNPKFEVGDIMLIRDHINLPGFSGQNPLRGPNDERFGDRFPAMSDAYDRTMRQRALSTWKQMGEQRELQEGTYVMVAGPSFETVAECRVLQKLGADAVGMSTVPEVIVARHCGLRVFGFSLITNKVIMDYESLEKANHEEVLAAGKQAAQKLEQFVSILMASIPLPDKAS

SMILES	IC50 [1] [µM]	IC50 [2] [µM]	IC50 [3] [µM]	IC50 [4] [µM]	IC50 [5] [µM]
Nc1nc(O)c2nc(N)n([C@@H]3O[C@H](CO)[C@@H](O)[C@H]3O)c2n1	> 500	> 500	3.25	~500	
Nc1nc2sc(N)nc2c(=O)[nH]1	> 50	> 50	> 50	> 50	142
Nc1nc2nc(N)sc2c(=O)[nH]1	> 50	> 50	> 50	> 50	~330
Nc1nc2[nH]c(N)nc2c(=O)[nH]1 [8-AMINOGUANINE]	> 500	> 500	2.35	~400	1.55
